# Sampled rows, rich in hits. Any-hit rate of the full collection: about 1.5%.
# Myeloid diff 2: induction of myeloid progenitor differentiation, primary screen, cell-based, flow cytometry, MLPCN library | ER-HoxA9 myeloid progenitors, lysozyme-GFP differentiation | calls only at 10 µM | hit rate 1% among 360,000 | AID 624256, 2012;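 active means normalized GFP-positive differentiation at or above the plate's own cutoff, the solvent-only control mean plus 3 SD; inconclusive means no clear call, values can overlap the other calls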;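 further: cells exposed to compound for four days before flow analysis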
# SENP1 FRET inh: human SENP1 catalytic domain inhibitors, primary screen, biochemical, FRET, uHTS | recombinant SENP1 catalytic domain, CyPet-SUMO1-YPet FRET cleavage | inhibition, % at 10 µM | hit rate 0.21% among 360,000 | Sentrin-specific protease 1 (Homo sapiens), Q9P0U3 | AID 624204, 2012;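 active means inhibition at least 30% at 10 µM, raw YFP signal under a set limit, fluorescence ratio 0.5 to 1.5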;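 further: 0% = enzyme with DMSO and 100% = no enzyme wells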
# Target sequence (Q9P0U3 419-644 limits assumed): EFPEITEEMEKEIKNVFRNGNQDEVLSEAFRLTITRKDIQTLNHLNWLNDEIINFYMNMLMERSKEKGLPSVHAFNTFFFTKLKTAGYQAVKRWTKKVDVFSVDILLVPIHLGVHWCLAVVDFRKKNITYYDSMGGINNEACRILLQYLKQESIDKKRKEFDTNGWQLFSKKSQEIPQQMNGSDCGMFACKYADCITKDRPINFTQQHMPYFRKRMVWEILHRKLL
#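 system = hSENP1 catalytic domain, recombinant | reagent = SFCypet-SUMO1-SFYpet substrate at 25 nM | doses = one dose per compound, 10 µM, 0.5% DMSO | incubation = enzyme reaction for 50 min at room temperature, dark | measured by = FRET, CFP and YFP emission | controls = no-enzyme low, enzyme-DMSO high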
# Platelet DG rel: inhibitors of platelet dense granule secretion, primary screen, cell-based, MLPCN, human platelets | human platelet-rich plasma, SFLLRN dense granule ATP release, luminescence | inhibition, %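 (compounds screened at 7.5 µM in platelet-rich plasma)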 | hit rate 0.22% among 300,000;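 active means mean replicate score, as percent of positive control, at or above 50; inconclusive means mean below 50 but at least one replicate at or above 50; inactive means mean and every replicate below 50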
# VLA-4 inh: inhibition in human VLA-4 binding assay, primary screen, VLA-4 allosteric modulator project, MLPCN library, flow cytometry, VLA-4 expressing cells | ligand binding flow cytometry | hit rate 0.2% among 330,000 | Integrin alpha-4 (Homo sapiens), P13612 | inhibition, % (about 7 µM as worked out from the volumes in the protocol) | AID 2557, 2010; in the data active means inhibition above about 50%
# VLA-4 mod pick: retest of VLA-4 allosteric modulators, confirmation, cell-based, cherry-picked plates, U937, HUTS-21 LIBS antibody; shares compounds with VLA-4 inh; U937 cells, HUTS-21 LIBS mAb binding, flow cytometry; LDV ligand present at threefold Kd; inhibition, % at 6.7 µM; hit rate 2% among 1,300; in the data active means inhibition above about 40%;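 further: 0% = ligand without compound and 100% = no ligand background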
# * marks the source's active call; other numbers are inactive results; i = inactive; ? = inconclusive; / = no result shown; + = active, no number.
SMILES,Myeloid diff 2,SENP1 FRET inh,Platelet DG rel,VLA-4 inh,VLA-4 mod pick
O=C(COc1ncnc2ccccc12)Nc1ccc(S(=O)(=O)N2CCOCC2)cc1,i,2,15,-3,/
CSc1ccc(C(=O)c2[nH]c(=O)[nH]c2C)cc1,i,1,12,55*,0
O=C(C[n+]1ccc2ccccc2c1)c1cccc2ccccc12,i,-7,0,-10,/
N#Cc1c(SCC(=O)O)nc(-c2ccccc2)c2c1CCCC2,i,2,14,94*,0
Cc1cc(C)c(C#N)c(Oc2ccc(O)cc2)n1,i,2,6,26,/
CN(C)c1ccc(C=C2SC(=S)N(Cc3ccco3)C2=O)cc1,+,-27,/,/,/
Cc1ccc(S(=O)(=O)NC(=O)C2(C)CCN2C(=O)CC2CCCC2)nc1 (stereo not given),i,0,/,/,/
COc1ccc(N(CC(=O)Nc2ccc(F)c(F)c2)S(=O)(=O)c2c(C)n[nH]c2C)cc1,i,4,13,4,0
CC1CCc2sc(C(=O)NN=C3CCC(c4ccccc4)CC3)cc2C1 (stereo not given),+,-3,-3,3,/
C[C@H]1COC(=O)[C@H](Cc2ccc(F)cc2)C/C=C\C[C@H](CC(=O)N(CCO)Cc2ccccc2)C(=O)N1,i,2,/,113*,6
COc1cc(OC)cc(-c2sc3ccc(OC)cc3c2-c2ccc(OCCN3CCCCC3)cc2)c1,i,3,/,/,0
CCOc1cc(/C=C2\C(=N)N3N=C(S(C)(=O)=O)SC3=NC2=O)ccc1OCCOc1cccc(OC)c1,i,-17,-4,43,-13
O=C(CN1C(=O)c2ccccc2S1(=O)=O)NC1CC2CCC1C2 (stereo not given),i,5,7,51*,5
OC1NC(=S)N(c2ccccc2)C1O (stereo not given),i,0,14,20,/
CCNC(=S)NNC(=O)c1cc(-c2cccc(C)c2)nc2ccccc12,i,3,37,0,/
CCOC(=O)C1CCCN(C2CC(=O)N(c3cccc(C(F)(F)F)c3)C2=O)C1 (stereo not given),i,0,-3,-11,0
Cc1ccc(C)c(N2CCN(C(=O)Cc3ccc(NC4=NC5CS(=O)(=O)CC5S4)cc3)CC2)c1 (stereo not given),i,4,-8,56*,-2
COc1ccc(N2C(=NC(=O)c3ccccc3)SC3CS(=O)(=O)CC32)cc1 (stereo not given),i,1,3,3,/
CCOc1ccc(/C=N/NC(=O)c2ccc(F)cc2)cc1CN1CC2CC(C1)c1cccc(=O)n1C2 (stereo not given),i,0,/,-4,/
c1ccc(C(Cc2nc(-c3cccnc3)no2)c2ccccc2)cc1,i,-7,10,92*,-4
O=C(NCc1cccs1)C1CCC(=O)N(Cc2cccc(C(F)(F)F)c2)C1 (stereo not given),i,2,-8,8,/
CNC(=O)COc1coc(CN2CCN(c3ccc(OC)cc3)CC2)cc1=O,i,0,1,14,/
Cc1ccc(CN2CC(C(=O)NNC(=O)c3ccc(F)cc3)CC2=O)cc1 (stereo not given),i,1,/,13,/
CN(Cc1ccccc1)C(=O)CCS(=O)(=O)c1ccc2c(c1)oc(=O)n2C,i,1,17,4,/
CCOC(=O)c1sc2nc(C)nc(SCC(=O)N(C)C3CCS(=O)(=O)C3)c2c1C (stereo not given),i,-6,1,42,-10
SMILES,Myeloid diff 2,SENP1 FRET inh,Platelet DG rel,VLA-4 inh,VLA-4 mod pick
COc1ccc(-n2c(=S)[nH]c3cc(C(=O)NCCCN4CCOCC4)ccc3c2=O)cc1OC,i,-4,1,56*,-9
CN(CC(=O)Nc1c(Cl)cccc1Cl)C(=O)c1ccc(-n2cncn2)c([N+](=O)[O-])c1,i,1,-7,-2,/
Cc1oc2c(c1C(=O)Nc1cccc3ccccc13)CCCC2,i,5,-1,6,/
CCOC(=O)c1ccc(NC(=O)CCOc2ccc(OC)cc2)cc1,i,-2,12,3,/
COC(=O)c1ccc(C)c(NC(=O)c2ccc(Cl)c([N+](=O)[O-])c2)c1,i,1,23,54*,-15
CNC(=S)Nc1cccc(Cl)c1C,i,1,-3,2,/
COC(=O)c1ccccc1NC(=O)CCCCCn1nnc2ccccc2c1=O,i,1,0,3,/
CCN(CC(=O)Nc1c(F)cccc1F)C(=O)c1ccc2c(=O)n3c(nc2c1)CCC3,i,1,/,/,/
CCOC(=O)c1[nH]c(C)c(C(=O)OCC)c1C,i,4,8,9,/
Cc1cc(-c2nnc(SCC(=O)Nc3ccccc3F)n2N)n[nH]1,i,1,18,-2,/
Nc1nc(OCc2ccccc2)c2[nH]cnc2n1,i,2,0,5,/
CC(=NCCCn1ccnc1)c1c(C)[nH]n(-c2ccc([N+](=O)[O-])cc2)c1=O,i,1,-1,9,/
CCC(C(=O)NC1CCCC1)n1c2ccccc2c2nc(=O)cc(C)n21 (stereo not given),i,1,/,/,/
CCOC(=O)C1CCCN(C2CC(=O)N(c3ccccc3)C2=O)C1 (stereo not given),i,1,-4,9,/
CN1c2cccc3cccc(c23)N(C)C1(C)C,?,4,-19,19,/
CCOc1ccc(-c2c(C(=O)N/N=C/c3ccsc3)nnn2-c2nonc2N)cc1,i,0,-24,-2,/
COc1ccc2[nH]c(C(=O)N3CCC(CO)(Cc4cccc(C(F)(F)F)c4)CC3)c(C)c2c1,i,0,-1,-1,/
COc1ccc(CC(=O)NNC2=Nc3cccc4cccc2c34)cc1OC,i,-144,-22,1,/
COc1ccc(OC)c(N(CC(=O)Nc2cccnc2)S(=O)(=O)c2ccccc2)c1,i,2,-1,63*,0
CCOC(=O)c1c(O)cc(C)[nH]c1=O,i,3,1,0,/
COc1ccccc1S(=O)(=O)N(C)C[C@H]1OCc2cn(nn2)CCCC(=O)N([C@@H](C)CO)C[C@@H]1C,i,1,/,/,/
CCN(CC)c1cc(C)c2cc(NC(=O)c3cccs3)ccc2n1,i,-8,6,7,/
COc1ccc(C(C#N)c2ccc(=O)[nH]n2)cc1 (stereo not given),i,2,-6,55*,-9
O=C(O)Cc1sc(NCCc2ccccc2)nc1-c1ccc(F)cc1,+,-2,-10,0,/
COc1ccc(/C(C)=N/NC(=O)CNC(=O)/C=C\c2ccccc2)c(OC)c1,i,1,-4,13,/
COc1ccc(/C=C2\N=C(C)OC2=O)cc1OC,+,2,-1,7,/
Cc1cccc(NC(=O)CSCC(=O)OCc2ccccn2)c1,i,0,0,1,/

# Source: PubChem BioAssay
